Data published in ChEMBL document CHEMBL1152574, “Novel 2H-isoquinolin-3-ones as antiplasmodial falcipain-2 inhibitors” (Bioorg Med Chem, 2009).

Columns and labels:
[1] = Inhibition of Plasmodium falciparum falcipain-2
In short: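 Recombinant FP-2 in 100 mM sodium acetate pH 5.5, 10 mM DTT, substrate Cbz-Phe-Arg-AMC; reversibility screen at 100 µM with E-64 control, then continuous progress-curve assays with 0–100 µM inhibitor; fluorescence ex 365/em 460 nm; run twice; Ki from Dixon plot, corrected to zero substrate using Km 21.5 µM.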

[2] = tested on: Plasmodium falciparum; assay: Antiplasmodial activity against Plasmodium falciparum FcBR; format: functional, organism-based; conditions: FCBR/Columbia
In short: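 Synchronized ring-stage parasites (strain FCBR) grown in human RBC (A Rh+), RPMI 1640 with 25 mM HEPES, 20 mM bicarbonate, 0.5% AlbuMAX I, 2.5% hematocrit, 37 °C under 94% N₂/1% O₂/5% CO₂; plated at 1% parasitemia with compounds (DMSO stock diluted 10-fold in 50% ethanol), 100–0.0488 µM, in quadruplicate; 50% ethanol as negative control; dose-dependent effect on development quantified.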

[3] = molecular target: Rhodesain (Trypanosoma brucei rhodesiense, UniProt Q95PM0); assay: Inhibition of Trypanosoma brucei rhodesiense rhodesain
In short: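 Continuous fluorometric progress-curve assay in 100 mM sodium acetate, pH 5.5, with 10 mM DTT. Substrate is Cbz-Phe-Arg-AMC (40 or 10, depending on enzyme). Inhibitors come from DMSO stocks, at increasing concentrations up to 100. AMC read at ex 365/em 460 nm, each assay run twice. Kiapp is taken from a Dixon plot and corrected to zero substrate with Km to give Ki.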

[4] = molecular target: Cathepsin B (Homo sapiens, UniProt P07858); assay: Inhibition of human cathepsin B
[5] = molecular target: Procathepsin L (Homo sapiens, UniProt P07711); assay: Inhibition of human cathepsin L
Procathepsin L, sequence (P07711 whole entry): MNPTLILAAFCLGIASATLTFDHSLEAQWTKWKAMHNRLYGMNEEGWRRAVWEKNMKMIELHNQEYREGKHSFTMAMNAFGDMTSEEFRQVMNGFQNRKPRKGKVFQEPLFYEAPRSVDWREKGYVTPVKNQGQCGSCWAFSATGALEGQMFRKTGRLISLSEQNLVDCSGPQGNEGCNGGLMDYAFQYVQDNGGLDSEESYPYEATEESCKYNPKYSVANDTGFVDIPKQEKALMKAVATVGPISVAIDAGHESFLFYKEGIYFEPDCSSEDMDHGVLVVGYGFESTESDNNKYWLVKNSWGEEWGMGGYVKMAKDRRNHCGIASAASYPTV

Rhodesain, sequence (Q95PM0 whole entry): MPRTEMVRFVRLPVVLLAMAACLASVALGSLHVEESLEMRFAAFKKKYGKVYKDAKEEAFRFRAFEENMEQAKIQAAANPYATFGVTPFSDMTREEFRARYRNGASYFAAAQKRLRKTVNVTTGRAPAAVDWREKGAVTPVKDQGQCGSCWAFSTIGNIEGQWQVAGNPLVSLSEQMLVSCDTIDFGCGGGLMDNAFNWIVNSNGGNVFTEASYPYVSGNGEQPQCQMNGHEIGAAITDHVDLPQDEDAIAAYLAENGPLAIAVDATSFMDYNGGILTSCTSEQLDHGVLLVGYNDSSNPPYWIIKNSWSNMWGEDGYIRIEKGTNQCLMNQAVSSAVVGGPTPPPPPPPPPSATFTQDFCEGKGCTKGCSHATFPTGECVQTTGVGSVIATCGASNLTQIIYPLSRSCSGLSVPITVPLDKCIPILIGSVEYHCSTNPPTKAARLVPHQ

Row | SMILES | Ki [1] [µM] | IC50 [2] [µM] | Ki ([3]; read-out: Ki) [µM] | Ki ([4]; read-out: Ki) [µM] | Ki [5] [µM] | Ki [3] | Ki [4]
1 | Cc1cc2cc3c(cc2c(-c2ccc(N)cc2)n1)OCO3 | 7.3 | 38.8 | 19.4 | 6.9 | 8.7 |  | 
2 | COc1ccc(-c2c3cc4c(cc3cc(=O)n2NC(=O)Nc2ccc(SC)cc2)OCO4)cc1 | 6.5 | > 100 | 18.7 | 4 | 0.85 |  | 
3 | COc1ccc(-c2c3cc(OCc4ccccc4)c(OCc4ccccc4)cc3cc(=O)n2N)cc1 | 2.3 | 16.9 | 4 | 3.3 | 4.2 |  | 
4 | COc1ccc(-c2c3cc(OC)c(OC)cc3cc(=O)n2NC(=O)OC(C)(C)C)cc1 | 40.3 | 9.3 |  |  | 39.7 | Not Active | Not Active
5 | COc1ccc(-c2c3cc4c(cc3cc(=O)n2NC(=O)OC(C)(C)C)OCO4)cc1 | 24.4 | 7.7 | 19.4 | 7.5 | 4.1 |  | 
6 | COc1ccc(-c2c3cc4c(cc3cc(=O)n2N)OCO4)cc1 | 15 | 25.5 | 6.3 | 16.3 | 7 |  | 
7 | CC(C)C[C@H](NC(=O)[C@H]1O[C@@H]1C(=O)O)C(=O)NCCCCN=C(N)N [E-64] | 0.29 |  |  | 16 |  |  | 
8 | CC(=O)Oc1cc2cc3c(cc2c(-c2ccc(N)cc2)n1)OCO3 | 19.7 | 58.8 | 38.3 | 6.7 | 13.6 |  | 
9 | COc1ccc(-c2c3cc4c(cc3cc(=O)n2NC(=O)Nc2ccc(C(C)=O)cc2)OCO4)cc1 | 5.9 | 11.8 | 14 | 3.7 | 2.1 |  | 
10 | CCOC(=O)Nn1c(-c2ccc(OC)cc2)c2cc3c(cc2cc1=O)OCO3 | 62.7 | 8.4 | 9.4 | 16.7 | 7.7 |  | 
